Experimental data reported in ChEMBL document CHEMBL3351752, “Discovery and in vivo evaluation of alcohol-containing benzothiazoles as potent dual-targeting bacterial DNA supercoiling inhibitors” (Bioorg Med Chem Lett, 2014).
Values after ≈ are worked out from the molar mass of the structure shown.

Experiments:
Staphylococcus aureus [1] = experiment: Antibacterial activity against Staphylococcus aureus ATCC 29213 assessed as growth inhibition; format: functional
Streptococcus pyogenes [2] = experiment: Antibacterial activity against Streptococcus pyogenes 51339 assessed as growth inhibition; format: functional
Haemophilus influenzae = experiment: Antibacterial activity against Haemophilus influenzae 49247 assessed as growth inhibition; format: functional
Staphylococcus aureus [3] = experiment: Antimicrobial activity against Staphylococcus aureus harboring GyrB T173N mutant assessed as growth inhibition; format: functional
Streptococcus pyogenes [4] = experiment: Antimicrobial activity against Streptococcus pyogenes harboring ParE A53S mutant assessed as growth inhibition; format: functional
Staphylococcus aureus [5] = experiment: Antibacterial activity against Staphylococcus aureus ATCC 29213 assessed as growth inhibition in presence of 50% horse serum; format: functional
Staphylococcus aureus [6] = experiment: Inhibition of Staphylococcus aureus DNA gyrase ATPase subunit GyrA2/GyrB2 after 60 mins by malachite green staining assay
[7] = Fraction unbound in mouse plasma by ultracentrifugation; format: ADME, cell-free
Outline: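 Compound at 10 µM (1% DMSO) was equilibrated in neat plasma at 37 °C for 60 min. Duplicate aliquots were ultracentrifuged at 250,000g for 4.2 h at 37 °C. Free compound in the plasma-water supernatant was compared with uncentrifuged samples incubated alike. Uncentrifuged samples kept at 20 °C checked degradation, and diltiazem served as stability control. Analysis was by LCMS.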

Staphylococcus aureus [8] = experiment: Ratio of MIC for Staphylococcus aureus ATCC 29213 assessed as growth inhibition in presence of 50% horse serum to MIC for Staphylococcus aureus ATCC 29213 assessed as growth inhibition; format: functional

SMILES | MIC (Staphylococcus aureus [1]) [µg/mL] | MIC (Streptococcus pyogenes [2]) [µg/mL] | MIC (Haemophilus influenzae) [µg/mL] | MIC (Staphylococcus aureus [3]) [µg/mL] | MIC (Streptococcus pyogenes [4]) [µg/mL] | MIC (Staphylococcus aureus [5]) [µg/mL] | inhibitory concentration (Staphylococcus aureus [6]) [µg/mL] | fraction unbound [7] | Ratio (Staphylococcus aureus [8])
CCNC(=O)Nc1nc2cc(-c3cnc([C@@H](O)[C@H](O)C(F)(F)F)nc3)cc(-c3ccccn3)c2s1 (racemic) | 0.06 (≈ 0.119 µM) | 0.12 (≈ 0.238 µM) | 0.5 (≈ 0.991 µM) | 0.25 (≈ 0.496 µM) | 1 (≈ 1.98 µM) | 0.25 | 0.005 |  | 
CCCC(O)c1ncc(-c2cc(-c3ccccn3)c3sc(NC(=O)NCC)nc3c2)cn1 (racemic) | 0.03 (≈ 0.0669 µM) | 0.06 (≈ 0.134 µM) | 1 (≈ 2.23 µM) | 0.25 (≈ 0.557 µM) | 2 (≈ 4.46 µM) | 0.25 | 0.007 |  | 
CCNC(=O)Nc1nc2cc(-c3cnc(C(O)C(C)(C)C)nc3)cc(-c3ccccn3)c2s1 (racemic) | 0.12 (≈ 0.259 µM) | 0.12 (≈ 0.259 µM) |  | 0.25 (≈ 0.54 µM) | 2 (≈ 4.32 µM) | 2 | 0.012 |  | 
CCNC(=O)Nc1nc2cc(-c3cnc(C(C)(C)O)nc3)cc(-c3cc(CN4CC[C@@H](OC)C4)ccn3)c2s1 | 0.25 (≈ 0.456 µM) | 0.25 (≈ 0.456 µM) | 4 (≈ 7.3 µM) |  |  | 0.5 | 0.009 | 0.09 | 
CCNC(=O)Nc1nc2cc(-c3cnc(C4(O)CCN(C)CC4)nc3)cc(-c3ccccn3)c2s1 | 1 (≈ 2.04 µM) | 1 (≈ 2.04 µM) | 8 (≈ 16.3 µM) | 8 (≈ 16.3 µM) | 8 (≈ 16.3 µM) | 0.5 | 0.011 |  | 
CCNC(=O)Nc1nc2cc(-c3cnc(C4(O)COC4)nc3)cc(-c3ccccn3)c2s1 | 0.06 (≈ 0.134 µM) | 0.12 (≈ 0.268 µM) | 0.5 (≈ 1.11 µM) | 0.5 (≈ 1.11 µM) | 2 (≈ 4.46 µM) | 0.12 | 0.006 |  | 
CCNC(=O)Nc1nc2cc(-c3cnc(C(C)(C)O)nc3)cc(-c3cc(CN4CC[C@H](F)C4)ccn3)c2s1 | 0.12 (≈ 0.224 µM) | 0.06 (≈ 0.112 µM) | 2 (≈ 3.73 µM) |  |  | 0.25 | 0.008 | 0.061 | 
CCNC(=O)Nc1nc2cc(-c3cnc(C(O)(CC)CC)nc3)cc(-c3ccccn3)c2s1 | 0.25 (≈ 0.54 µM) | 0.5 (≈ 1.08 µM) | 8 (≈ 17.3 µM) | 1 (≈ 2.16 µM) | 8 (≈ 17.3 µM) | 4 | 0.017 |  | 
CCNC(=O)Nc1nc2cc(-c3cnc(C(C)(C)O)nc3)cc(-c3cc(CN4CC[C@@H](F)C4)ccn3)c2s1 | 0.06 (≈ 0.112 µM) | 0.06 (≈ 0.112 µM) | 1 (≈ 1.87 µM) |  |  | 0.25 | 0.005 | 0.063 | 
CCNC(=O)Nc1nc2cc(-c3cnc(C(C)(C)O)nc3)cc(-c3cc(CN4CC(O)C4)ccn3)c2s1 | 1 (≈ 1.92 µM) | 0.25 (≈ 0.481 µM) | 2 (≈ 3.85 µM) |  |  | 1 | 0.004 | 0.22 | 
CCNC(=O)Nc1nc2cc(-c3cnc(C(C)O)nc3)cc(-c3ccccn3)c2s1 (configuration not stated) | 0.03 (≈ 0.0713 µM) | 0.06 (≈ 0.143 µM) | 0.5 (≈ 1.19 µM) | 0.25 (≈ 0.595 µM) | 1 (≈ 2.38 µM) | 0.12 |  |  | 4
CCNC(=O)Nc1nc2cc(-c3cnc(CO)nc3)cc(-c3ccccn3)c2s1 | 0.03 (≈ 0.0738 µM) | 0.06 (≈ 0.148 µM) | 0.25 (≈ 0.615 µM) | 0.25 (≈ 0.615 µM) | 0.5 (≈ 1.23 µM) | 0.06 |  |  | 2
CCNC(=O)Nc1nc2cc(-c3cnc(C(O)C4CC4)nc3)cc(-c3ccccn3)c2s1 (racemic) | 0.06 (≈ 0.134 µM) | 0.06 (≈ 0.134 µM) | 0.5 (≈ 1.12 µM) | 0.25 (≈ 0.56 µM) | 1 (≈ 2.24 µM) | 0.25 | 0.008 |  | 
CCNC(=O)Nc1nc2cc(-c3cnc(C(C)(C)O)nc3)cc(-c3cc(CN4CCCC4)ccn3)c2s1 | 0.5 (≈ 0.966 µM) | 0.5 (≈ 0.966 µM) | 4 (≈ 7.73 µM) |  |  | 0.5 | 0.012 | 0.067 | 
CCNC(=O)Nc1nc2cc(-c3cnc(C(C)(C)O)nc3)cc(-c3cc(CN4CCC(F)(F)C4)ccn3)c2s1 | 0.06 (≈ 0.108 µM) | 0.03 (≈ 0.0542 µM) | > 16 |  |  | 0.25 | 0.007 | 0.041 | 
CCNC(=O)Nc1nc2cc(-c3cnc(C4(O)CCCC4)nc3)cc(-c3ccccn3)c2s1 | 0.03 (≈ 0.0651 µM) | 0.12 (≈ 0.261 µM) | 1 (≈ 2.17 µM) | 0.25 (≈ 0.543 µM) | 2 (≈ 4.34 µM) | 0.5 | 0.005 |  | 
CCNC(=O)Nc1nc2cc(-c3cnc(C4(O)CCS(=O)(=O)CC4)nc3)cc(-c3ccccn3)c2s1 | 0.25 (≈ 0.477 µM) | 0.25 (≈ 0.477 µM) | 1 (≈ 1.91 µM) | 1 (≈ 1.91 µM) | 2 (≈ 3.81 µM) | 0.5 | 0.006 |  | 
CCNC(=O)Nc1nc2cc(-c3cnc([C@@H](O)[C@@H](O)C(F)(F)F)nc3)cc(-c3ccccn3)c2s1 (racemic) | 0.12 (≈ 0.238 µM) | 0.12 (≈ 0.238 µM) | 0.5 (≈ 0.991 µM) | 0.5 (≈ 0.991 µM) | 1 (≈ 1.98 µM) | 0.25 | 0.004 |  | 

SMILES | MIC (Staphylococcus aureus [1]) [µg/mL] | MIC (Streptococcus pyogenes [2]) [µg/mL] | MIC (Haemophilus influenzae) [µg/mL] | MIC (Staphylococcus aureus [3]) [µg/mL] | MIC (Streptococcus pyogenes [4]) [µg/mL] | MIC (Staphylococcus aureus [5]) [µg/mL] | inhibitory concentration (Staphylococcus aureus [6]) [µg/mL] | fraction unbound [7] | Ratio (Staphylococcus aureus [8])
CCNC(=O)Nc1nc2cc(-c3cnc(C(C)(O)CO)nc3)cc(-c3ccccn3)c2s1 (racemic) | 0.12 (≈ 0.266 µM) | 0.12 (≈ 0.266 µM) | 0.5 (≈ 1.11 µM) | 1 (≈ 2.22 µM) | 2 (≈ 4.44 µM) | 0.25 | 0.006 |  | 
CCNC(=O)Nc1nc2cc(-c3cnc(C4(O)CNC4)nc3)cc(-c3ccccn3)c2s1 | > 16 | 8 (≈ 17.9 µM) | > 16 | > 16 | > 16 | > 16 | 0.029 |  | 
CCNC(=O)Nc1nc2cc(-c3cnc(C4(O)CCOCC4)nc3)cc(-c3ccccn3)c2s1 | 0.06 (≈ 0.126 µM) | 0.12 (≈ 0.252 µM) | 1 (≈ 2.1 µM) | 0.25 (≈ 0.525 µM) | 2 (≈ 4.2 µM) | 0.12 | 0.005 |  | 
CCNC(=O)Nc1nc2cc(-c3cnc(C(C)(C)O)nc3)cc(-c3cc(CNC4CC4)ccn3)c2s1 | 0.12 (≈ 0.238 µM) | 0.12 (≈ 0.238 µM) | 2 (≈ 3.97 µM) |  |  | 0.25 | 0.006 | 0.056 | 
CCNC(=O)Nc1nc2cc(-c3cnc(C(O)CC)nc3)cc(-c3ccccn3)c2s1 (racemic) | 0.06 (≈ 0.138 µM) | 0.06 (≈ 0.138 µM) | 1 (≈ 2.3 µM) | 0.25 (≈ 0.575 µM) | 1 (≈ 2.3 µM) | 0.25 | 0.006 |  | 
CCNC(=O)Nc1nc2cc(-c3cnc(C(C)(C)O)nc3)cc(-c3cc(CN4CC(C)(O)C4)ccn3)c2s1 | 0.5 (≈ 0.937 µM) | 0.12 (≈ 0.225 µM) | 4 (≈ 7.5 µM) |  |  | 0.5 | 0.011 | 0.223 | 
CCNC(=O)Nc1nc2cc(-c3cnc(C4(O)CCSCC4)nc3)cc(-c3ccccn3)c2s1 | 0.12 (≈ 0.244 µM) | 0.5 (≈ 1.01 µM) | 2 (≈ 4.06 µM) | 0.25 (≈ 0.507 µM) | 4 (≈ 8.12 µM) | 1 | 0.005 |  | 
CCNC(=O)Nc1nc2cc(-c3cnc(C4(O)CCOCC4O)nc3)cc(-c3ccccn3)c2s1 (racemic) | 0.5 (≈ 1.02 µM) | 0.12 (≈ 0.244 µM) | 2 (≈ 4.06 µM) | 4 (≈ 8.12 µM) | 2 (≈ 4.06 µM) | 0.5 | 0.009 |  | 
CCNC(=O)Nc1nc2cc(-c3cnc([C@@H](O)[C@@H](C)O)nc3)cc(-c3ccccn3)c2s1 (racemic) | 0.25 (≈ 0.555 µM) | 0.12 (≈ 0.266 µM) | 1 (≈ 2.22 µM) | 1 (≈ 2.22 µM) | 1 (≈ 2.22 µM) | 0.25 | 0.007 |  | 
CCNC(=O)Nc1nc2cc(-c3cnc(C(O)CO)nc3)cc(-c3ccccn3)c2s1 (racemic) | 0.12 (≈ 0.275 µM) | 0.12 (≈ 0.275 µM) | 0.5 (≈ 1.15 µM) | 2 (≈ 4.58 µM) | 2 (≈ 4.58 µM) | 0.5 | 0.006 |  | 
CCNC(=O)Nc1nc2cc(-c3cnc(C(O)CN4CCOCC4)nc3)cc(-c3ccccn3)c2s1 (racemic) | 0.12 (≈ 0.237 µM) | 0.12 (≈ 0.237 µM) | 2 (≈ 3.96 µM) | 1 (≈ 1.98 µM) | 2 (≈ 3.96 µM) | 0.25 | 0.011 |  | 
CCNC(=O)Nc1nc2cc(-c3cnc(C(C)(C)O)nc3)cc(-c3cc(CN4CC(OC)C4)ccn3)c2s1 | 0.12 (≈ 0.225 µM) | 0.12 (≈ 0.225 µM) | 2 (≈ 3.75 µM) |  |  | 0.25 | 0.011 | 0.11 | 
CCNC(=O)Nc1nc2cc(-c3cnc(C(C)(C)O)nc3)cc(-c3cc(CN4CCC(C)(O)C4)ccn3)c2s1 (configuration not stated) | 0.5 (≈ 0.913 µM) | 0.25 (≈ 0.456 µM) | 8 (≈ 14.6 µM) |  |  | 0.25 | 0.008 | 0.194 | 
CCNC(=O)Nc1nc2cc(-c3cnc(C(C)(C)O)nc3)cc(-c3cc(CN4CC[C@@H](O)C4)ccn3)c2s1 | 0.5 (≈ 0.937 µM) | 0.25 (≈ 0.468 µM) | 4 (≈ 7.5 µM) |  |  | 0.5 | 0.007 | 0.194 | 
CCNC(=O)Nc1nc2cc(-c3cnc(C4(O)CCCCC4)nc3)cc(-c3ccccn3)c2s1 | 8 (≈ 16.9 µM) | 8 (≈ 16.9 µM) | > 16 | > 16 | > 16 |  | 0.054 |  | 
CCNC(=O)Nc1nc2cc(-c3cnc([C@@H](O)[C@H](O)C(F)F)nc3)cc(-c3ccccn3)c2s1 (racemic) | 0.06 (≈ 0.123 µM) | 0.12 (≈ 0.247 µM) | 0.25 (≈ 0.514 µM) | 0.5 (≈ 1.03 µM) | 1 (≈ 2.06 µM) | 0.25 | 0.004 |  | 
CCNC(=O)Nc1nc2cc(-c3cnc(C4(O)CCNCC4)nc3)cc(-c3ccccn3)c2s1 | 8 (≈ 16.8 µM) | 2 (≈ 4.21 µM) | > 16 | > 16 | > 16 | 4 | 0.01 |  | 
